Measured values reported in ChEMBL document CHEMBL1153828, “Structures of the tyrosine kinase domain of fibroblast growth factor receptor in complex with inhibitors” (Science, 1997).
Activity calls are given as the source filed them. The rule behind the calls is not given here.

Columns and labels:
[1] = target: T1, Platelet-derived growth factor receptor (Mus musculus) (UniProt P05622+P26618); test: Inhibition of PDGFR in mouse NIH/3T3 cells assessed as inhibition of PDGF-stimulated phospholipase C gamma phosphorylation by immunoblotting; type: cell-based; conditions: NIH3T3
How it was run: (§1)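 Cells were preincubated with a range of inhibitor concentrations for 5 min at 37°C, then stimulated for 5 min at 37°C: PDGF 40 ng/ml, insulin 1 μg/ml or EGF 100 ng/ml. Whole-lysate portions went directly to SDS-PAGE and anti-phosphotyrosine immunoblotting, and substrate phosphoproteins were located by position.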

[2] = target: Fibroblast growth factor receptor 1 (Mus musculus, UniProt P16092); test: Inhibition of acidic FGF-stimulated FGFR1 tyrosine autophosphorylation in mouse NIH/3T3 cells by immunoblotting; type: cell-based, NIH3T3
Fibroblast growth factor receptor 1 (Mus musculus, UniProt P16092), sequence (P16092 whole entry): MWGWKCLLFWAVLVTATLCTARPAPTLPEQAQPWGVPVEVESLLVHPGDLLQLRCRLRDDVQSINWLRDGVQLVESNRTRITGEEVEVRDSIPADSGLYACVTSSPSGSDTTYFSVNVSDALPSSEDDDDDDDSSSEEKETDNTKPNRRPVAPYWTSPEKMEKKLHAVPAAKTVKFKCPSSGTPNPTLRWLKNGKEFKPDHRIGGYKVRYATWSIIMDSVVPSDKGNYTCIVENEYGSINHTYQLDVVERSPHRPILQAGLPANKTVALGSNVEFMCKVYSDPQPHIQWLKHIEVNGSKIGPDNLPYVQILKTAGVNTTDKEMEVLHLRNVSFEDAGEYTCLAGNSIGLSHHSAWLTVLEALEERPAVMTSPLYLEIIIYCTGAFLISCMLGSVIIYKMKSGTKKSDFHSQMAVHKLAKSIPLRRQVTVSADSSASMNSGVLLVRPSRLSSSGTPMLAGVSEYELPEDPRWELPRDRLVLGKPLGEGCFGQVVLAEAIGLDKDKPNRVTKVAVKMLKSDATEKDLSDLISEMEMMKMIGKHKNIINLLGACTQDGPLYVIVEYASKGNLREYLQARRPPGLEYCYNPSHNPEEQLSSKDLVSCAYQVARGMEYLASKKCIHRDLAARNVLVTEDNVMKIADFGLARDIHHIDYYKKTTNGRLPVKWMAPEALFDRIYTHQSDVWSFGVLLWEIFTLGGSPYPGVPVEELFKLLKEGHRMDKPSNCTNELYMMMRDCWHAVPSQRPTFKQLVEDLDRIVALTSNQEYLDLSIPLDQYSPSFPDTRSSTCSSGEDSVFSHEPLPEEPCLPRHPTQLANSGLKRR

[3] = target: Epidermal growth factor receptor (Mus musculus) (UniProt Q01279); test: Inhibition of EGF-stimulated EGFR phosphorylation in mouse HER14 cells by immunoblotting; type: cell-based
Epidermal growth factor receptor (Mus musculus), sequence (Q01279 whole entry): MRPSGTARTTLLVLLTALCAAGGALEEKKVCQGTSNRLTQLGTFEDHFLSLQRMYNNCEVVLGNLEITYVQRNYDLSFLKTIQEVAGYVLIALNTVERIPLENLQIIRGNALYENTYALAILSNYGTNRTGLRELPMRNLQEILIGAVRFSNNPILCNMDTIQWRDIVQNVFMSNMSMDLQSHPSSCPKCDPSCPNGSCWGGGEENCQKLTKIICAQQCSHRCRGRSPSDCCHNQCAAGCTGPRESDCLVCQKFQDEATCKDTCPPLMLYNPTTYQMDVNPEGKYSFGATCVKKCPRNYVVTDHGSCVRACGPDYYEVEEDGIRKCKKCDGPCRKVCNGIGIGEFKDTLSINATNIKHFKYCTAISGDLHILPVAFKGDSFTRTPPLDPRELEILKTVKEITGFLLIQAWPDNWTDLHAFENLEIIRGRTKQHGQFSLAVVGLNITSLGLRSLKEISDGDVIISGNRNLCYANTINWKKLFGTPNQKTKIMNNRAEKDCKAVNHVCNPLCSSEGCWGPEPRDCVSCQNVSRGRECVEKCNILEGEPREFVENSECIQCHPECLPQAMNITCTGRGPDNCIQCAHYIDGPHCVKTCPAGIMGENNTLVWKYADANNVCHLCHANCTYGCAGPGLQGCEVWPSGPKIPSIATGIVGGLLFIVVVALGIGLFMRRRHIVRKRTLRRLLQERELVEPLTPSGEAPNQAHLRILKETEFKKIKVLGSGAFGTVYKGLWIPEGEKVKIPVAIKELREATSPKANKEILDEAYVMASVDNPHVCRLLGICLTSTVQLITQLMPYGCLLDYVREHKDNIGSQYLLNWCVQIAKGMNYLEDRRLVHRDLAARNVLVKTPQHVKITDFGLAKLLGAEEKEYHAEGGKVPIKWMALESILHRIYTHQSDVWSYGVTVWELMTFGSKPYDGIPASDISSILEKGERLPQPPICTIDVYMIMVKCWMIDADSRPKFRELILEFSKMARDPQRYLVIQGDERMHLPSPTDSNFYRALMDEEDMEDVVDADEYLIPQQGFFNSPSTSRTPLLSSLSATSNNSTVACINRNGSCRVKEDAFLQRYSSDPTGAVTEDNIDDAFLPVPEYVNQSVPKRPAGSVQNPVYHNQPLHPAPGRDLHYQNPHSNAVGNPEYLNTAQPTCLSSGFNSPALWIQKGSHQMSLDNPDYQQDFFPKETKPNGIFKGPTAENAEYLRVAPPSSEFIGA
How it was run: (§2)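 Cells were preincubated with a range of inhibitor concentrations for 5 min at 37°C, then stimulated for 5 min at 37°C (unstimulated controls kept): PDGF 40 ng/ml for PDGFR, insulin 1 μg/ml for insulin receptor, EGF 100 ng/ml for EGFR. Lysates were immunoprecipitated with receptor-specific antibodies, run on SDS-PAGE and immunoblotted with anti-phosphotyrosine.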

[4] = target: Insulin receptor (Mus musculus) (UniProt P15208); test: Inhibition of insulin-stimulated insulin receptor beta subunit autophosphorylation in mouse NIHIR cells; type: cell-based; how it was run: as §2
Insulin receptor (Mus musculus), sequence (P15208 28-748 limits assumed): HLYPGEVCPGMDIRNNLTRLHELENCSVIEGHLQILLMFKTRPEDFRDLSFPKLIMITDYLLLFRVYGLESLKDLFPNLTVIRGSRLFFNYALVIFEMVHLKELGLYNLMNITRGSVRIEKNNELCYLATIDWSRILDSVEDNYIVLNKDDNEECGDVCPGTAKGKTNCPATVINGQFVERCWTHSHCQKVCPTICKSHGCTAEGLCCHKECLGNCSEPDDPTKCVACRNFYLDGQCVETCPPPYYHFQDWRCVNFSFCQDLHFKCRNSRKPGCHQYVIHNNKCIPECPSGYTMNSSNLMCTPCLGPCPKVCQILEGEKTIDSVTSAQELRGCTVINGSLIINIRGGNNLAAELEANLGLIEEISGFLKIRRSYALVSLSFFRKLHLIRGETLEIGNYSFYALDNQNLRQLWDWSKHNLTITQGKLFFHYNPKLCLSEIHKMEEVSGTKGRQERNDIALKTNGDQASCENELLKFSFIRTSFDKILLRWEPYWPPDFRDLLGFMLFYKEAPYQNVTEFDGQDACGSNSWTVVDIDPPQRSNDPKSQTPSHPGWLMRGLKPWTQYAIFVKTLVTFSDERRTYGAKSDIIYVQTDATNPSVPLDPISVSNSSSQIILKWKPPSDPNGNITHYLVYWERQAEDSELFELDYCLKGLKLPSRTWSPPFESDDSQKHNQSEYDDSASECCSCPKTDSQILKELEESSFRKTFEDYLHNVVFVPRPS
Insulin receptor (Mus musculus), sequence (P15208 753-1372 limits assumed): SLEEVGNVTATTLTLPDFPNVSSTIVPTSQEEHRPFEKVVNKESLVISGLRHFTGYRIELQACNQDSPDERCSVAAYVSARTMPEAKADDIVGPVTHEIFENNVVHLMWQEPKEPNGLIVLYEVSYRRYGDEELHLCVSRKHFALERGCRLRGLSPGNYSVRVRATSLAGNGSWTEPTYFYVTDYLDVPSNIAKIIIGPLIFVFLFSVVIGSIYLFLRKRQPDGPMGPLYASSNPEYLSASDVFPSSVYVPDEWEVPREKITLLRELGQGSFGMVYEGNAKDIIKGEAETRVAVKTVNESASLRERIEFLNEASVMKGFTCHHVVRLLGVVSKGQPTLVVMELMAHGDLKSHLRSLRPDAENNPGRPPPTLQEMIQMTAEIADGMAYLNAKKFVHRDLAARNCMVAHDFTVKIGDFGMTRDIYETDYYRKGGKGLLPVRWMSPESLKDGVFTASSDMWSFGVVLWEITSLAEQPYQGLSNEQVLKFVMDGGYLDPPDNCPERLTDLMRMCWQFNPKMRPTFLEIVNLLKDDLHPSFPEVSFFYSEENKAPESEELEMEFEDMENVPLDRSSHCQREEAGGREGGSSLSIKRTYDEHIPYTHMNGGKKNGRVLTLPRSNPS

[5] = target: T1, Platelet-derived growth factor receptor (Mus musculus); test: Inhibition of PDGFR in mouse NIH/3T3 cells assessed as PDGF-stimulated Erk2 activation by immunoblotting; type: cell-based; conditions: NIH3T3
[6] = target: Epidermal growth factor receptor (Mus musculus) (UniProt Q01279); test: Inhibition of EGFR in mouse HER14 cells assessed as inhibition of EGF-stimulated Shc phosphorylation by immunoblotting; type: cell-based; how it was run: as §1
[7] = target: T1, Platelet-derived growth factor receptor (Mus musculus); test: Inhibition of PDGFR in mouse NIH/3T3 cells assessed as inhibition of PDGF-stimulated tyrosine autophosphorylation by immunoblotting; type: cell-based; conditions: NIH3T3; how it was run: as §2
[8] = target: Insulin receptor (Mus musculus) (UniProt P15208); test: Inhibition of insulin receptor in mouse NIHIR cells assessed as inhibition of insulin-stimulated IRS1 phosphorylation; type: cell-based; how it was run: as §1
[9] = target: Fibroblast growth factor receptor 1 (Homo sapiens, UniProt P11362); test: Inhibition of FGFR1K autophosphorylation activity assessed as [32P] incorporation
Fibroblast growth factor receptor 1 (Homo sapiens, UniProt P11362), sequence (P11362 whole entry): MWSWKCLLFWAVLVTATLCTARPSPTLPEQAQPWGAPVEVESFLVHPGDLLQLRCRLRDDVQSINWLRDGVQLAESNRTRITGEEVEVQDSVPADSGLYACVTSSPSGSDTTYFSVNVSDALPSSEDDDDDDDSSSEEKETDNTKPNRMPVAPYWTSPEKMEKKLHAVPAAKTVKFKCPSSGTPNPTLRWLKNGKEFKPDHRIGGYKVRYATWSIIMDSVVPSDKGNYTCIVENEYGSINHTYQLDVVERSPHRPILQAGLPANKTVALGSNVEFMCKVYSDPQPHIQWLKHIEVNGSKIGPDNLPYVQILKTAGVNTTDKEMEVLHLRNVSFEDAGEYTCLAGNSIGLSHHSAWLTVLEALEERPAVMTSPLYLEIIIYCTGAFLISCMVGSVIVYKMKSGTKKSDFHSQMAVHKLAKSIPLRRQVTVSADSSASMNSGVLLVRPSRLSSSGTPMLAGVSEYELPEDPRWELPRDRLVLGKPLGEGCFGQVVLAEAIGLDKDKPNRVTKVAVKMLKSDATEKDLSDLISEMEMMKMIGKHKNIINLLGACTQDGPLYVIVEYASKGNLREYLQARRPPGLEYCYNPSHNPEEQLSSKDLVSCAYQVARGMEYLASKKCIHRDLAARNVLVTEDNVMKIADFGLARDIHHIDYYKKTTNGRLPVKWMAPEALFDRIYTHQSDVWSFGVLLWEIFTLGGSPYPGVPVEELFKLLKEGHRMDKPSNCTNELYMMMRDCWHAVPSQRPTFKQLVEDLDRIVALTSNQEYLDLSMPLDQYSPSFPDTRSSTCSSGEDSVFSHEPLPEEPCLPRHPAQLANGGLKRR

[10] = target: Insulin receptor (Mus musculus) (UniProt P15208); test: Inhibition of insulin receptor tyrosine phosphorylation in mouse NIH3T3 cells; type: cell-based; how it was run: as §2
[11] = system: NIH3T3; test: Growth inhibition of mouse NIH/3T3 cells assessed as inhibition of acidic FGF-stimulated [3H]thymidine incorporation; type: functional, cell-based
How it was run: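 NIH 3T3 cells, untreated or pretreated with inhibitor at 50 μM, were stimulated with aFGF and then labeled with [3H]thymidine. Thymidine incorporation was measured after 24 hours.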

[12] = target: Epidermal growth factor receptor (Mus musculus) (UniProt Q01279); test: Inhibition of EGFR phosphorylation in mouse NIH/3T3 cells at 200 uM; type: cell-based; conditions: NIH3T3
[13] = target: Epidermal growth factor receptor (Mus musculus) (UniProt Q01279); test: Inhibition of EGFR in mouse HER14 cells assessed as inhibition of EGF-stimulated ERK2 activation by immunoblotting; type: cell-based
[14] = target: T1, Platelet-derived growth factor receptor (Mus musculus); test: Inhibition of PDGFR tyrosine phosphorylation in mouse NIH3T3 cells; type: cell-based; how it was run: as §2

SMILES | Activity [1] | IC50 [2] | Activity [3] | Activity [4] | Activity [5] | Activity [6] | Activity [7] | Activity [8] | IC50 [9] | Activity [10] | Activity [11] | Activity [12] | Activity [13] | Activity [14]
Cc1c[nH]c(/C=C2\C(=O)Nc3ccccc32)c1CCC(=O)O | Active | 10 µM | Active | Active | Active | Active | Active | Active | 10 µM | inactive | Active | inactive | Active | –
O=CN1CCN(c2ccc(/C=C3\C(=O)Nc4ccccc43)cc2)CC1 | Active | 20 µM | – | Active | Active | – | Active | Active | 10 µM | Active | Active | inactive | – | Active
